Measured values reported in ChEMBL document CHEMBL3612006, “Novel dialkylphosphorylhydrazones: Synthesis, leishmanicidal evaluation and theoretical investigation of the proposed mechanism of action” (Eur J Med Chem, 2015).
The source made the active and inactive calls. The rule behind the calls is not given here.

Assays:
Leishmania amazonensis [1] = experiment: Leishmanicidal activity against Leishmania amazonensis MHOM/BR/87/BA125 after 48 hrs; assay type: functional, organism-based; conditions: MHOM/BR/87/BA125, 48 h
Outline: (§1)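 Log-phase promastigotes at 10⁵ per well in medium with 10% heat-inactivated FCS, 2 mM L-glutamine, gentamicin and 2% human urine were grown with compound at 26 °C for 48 h. Parasites were counted by automatic cell counter, with inhibition expressed as % of DMSO-treated control. Triplicates, with experiments repeated at least twice.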

Leishmania amazonensis [2] = experiment: Leishmanicidal activity against Leishmania amazonensis MHOM/BR/87/BA125 after 48 hrs relative to control; assay type: functional; parameters: concentration or dose not given beside the values; outline: as §1
Leishmania braziliensis [3] = experiment: Leishmanicidal activity against Leishmania braziliensis MHOM/BR/01/BA788 after 48 hrs relative to control; assay type: functional; parameters: concentration or dose not given beside the values; outline: as §1
[4] = Cytotoxicity against mouse J774 cells after 48 hrs by MTT assay; assay type: cell-based; conditions: read-out: LC50
Outline: (§2)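 J774 murine macrophages in DMEM with 2 mM L-glutamine, 10 mM HEPES, 10% FCS and gentamicin were seeded at 1.5 × 10⁵ cells/well and attached for 24 h at 37 °C. Cells were exposed to 1, 10 or 100 µM for 48 h, then given MTT for 1 h at 37 °C in the dark. Formazan was dissolved in DMSO and read at 540 nm. Triplicates with growth controls.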

Leishmania braziliensis [5] = experiment: Leishmanicidal activity against Leishmania braziliensis MHOM/BR/01/BA788 after 48 hrs; assay type: functional, organism-based; conditions: MHOM/BR/01/BA788, 48 h; outline: as §1
Leishmania amazonensis [6] = experiment: Antiamastigote activity against Leishmania amazonensis MHOM/BR/87/BA125 infected in BALB/c mouse peritoneal macrophages assessed as inhibition of infection index at 100 uM after 48 hrs by Giemsa staining; assay type: functional; conditions: MHOM/BR/87/BA125, 48 h
Outline: (§3)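 Thioglycollate-elicited BALB/c peritoneal macrophages, 4 × 10⁵ per well on coverslips in DMEM with 10% FBS, adhered overnight and were infected with L. amazonensis promastigotes at 37 °C for 4 h. Free parasites were removed, then compounds were added (1, 10, 100 µM; DMSO ≤0.01%) for 48 h at 37 °C, 5% CO2. Infection index = % infected × mean amastigotes per macrophage.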

Leishmania amazonensis [7] = experiment: Antiamastigote activity against Leishmania amazonensis MHOM/BR/87/BA125 infected in BALB/c assessed as decrease of lesion size in ear at 30 mg/kg, po qd for 28 days measured up to 30 days; assay type: functional
Outline: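 Female BALB/c mice, 6-8 weeks old, inoculated in right ear dermis with 10⁵ stationary-phase L. amazonensis promastigotes in sterile saline. From the second week post-infection, groups of 5 were dosed orally once daily for 28 days at 30 mg/kg/day in water; vehicle control received water orally. Lesion size was taken as infected minus contralateral ear thickness, measured twice weekly by digital caliper.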

Leishmania amazonensis [8] = experiment: Antiamastigote activity against Leishmania amazonensis MHOM/BR/87/BA125 infected in BALB/c mouse peritoneal macrophages assessed as decrease of percentage of infected macrophages at 1 to 100 uM after 48 hrs by Giemsa staining; assay type: functional, organism-based; outline: as §3
Leishmania amazonensis [9] = experiment: Antiamastigote activity against Leishmania amazonensis MHOM/BR/87/BA125 infected in BALB/c mouse peritoneal macrophages assessed as inhibition of infection index after 48 hrs by Giemsa staining; assay type: functional, organism-based; outline: as §3
Leishmania amazonensis [10] = experiment: Antiamastigote activity against Leishmania amazonensis MHOM/BR/87/BA125 infected in BALB/c assessed as decrease of parasite load in draining lymph nodes at 30 mg/kg, po qd for 28 days measured up to 30 days; assay type: functional, organism-based
Outline: (§4)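 BALB/c mice (n = 5 per group) infected in the ear dermis with 10⁵ L. amazonensis promastigotes, then dosed orally with 30 mg/kg/day in water for 28 days. After treatment, infected ears and draining lymph nodes were excised, homogenized and serially diluted in Schneider medium with 10% FCS for a limiting dilution assay. Groups were compared to control by one-way ANOVA with Dunnett's test.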

Leishmania amazonensis [11] = experiment: Antiamastigote activity against Leishmania amazonensis MHOM/BR/87/BA125 infected in BALB/c mouse peritoneal macrophages assessed as decrease of percentage of infected macrophages at 10 to 100 uM after 48 hrs by Giemsa staining; assay type: functional, organism-based; outline: as §3
Leishmania amazonensis [12] = experiment: Antiamastigote activity against Leishmania amazonensis MHOM/BR/87/BA125 infected in BALB/c assessed as decrease of parasite load in ear at 30 mg/kg, po qd for 28 days measured up to 30 days; assay type: functional, organism-based; outline: as §4
Leishmania amazonensis [13] = experiment: Antiamastigote activity against Leishmania amazonensis MHOM/BR/87/BA125 infected in BALB/c mouse peritoneal macrophages assessed as decrease of percentage of infected macrophages at 1 uM after 48 hrs by Giemsa staining; assay type: functional, organism-based; outline: as §3
Leishmania amazonensis [14] = experiment: Antiamastigote activity against Leishmania amazonensis MHOM/BR/87/BA125 infected in BALB/c mouse peritoneal macrophages assessed as decrease of number of intracellular parasites per macrophage at 1 to 100 uM after 48 hrs by Giemsa staining; assay type: functional, organism-based; outline: as §3
Leishmania amazonensis [15] = experiment: Antiamastigote activity against Leishmania amazonensis MHOM/BR/87/BA125 infected in BALB/c mouse peritoneal macrophages assessed as decrease of percentage of infected macrophages at 100 uM after 48 hrs by Giemsa staining; assay type: functional; conditions: MHOM/BR/87/BA125, 48 h; outline: as §3
J774 = experiment: Cytotoxicity against mouse J774 cells at 100 uM after 48 hrs by MTT assay; assay type: cell-based; conditions: j774, 48 h; outline: as §2

Compound	IC50 (Leishmania amazonensis [1])	Efficacy (Leishmania amazonensis [2])	Efficacy (Leishmania braziliensis [3])	CC50 at 48 h [4]	IC50 (Leishmania braziliensis [5])	inhibition at 100 µM (Leishmania amazonensis [6])	Activity (Leishmania amazonensis [7])	Activity (Leishmania amazonensis [8])	inhibition (Leishmania amazonensis [9])	Activity (Leishmania amazonensis [10])	Activity (Leishmania amazonensis [11])	Activity (Leishmania amazonensis [12])	Activity (Leishmania amazonensis [13])	Activity (Leishmania amazonensis [14])	inhibition at 100 µM (Leishmania amazonensis [15])	Activity (J774)
CCCCOP(=O)(N/N=C/c1cccnc1)OCCCC	53.3 µM	85.6%	87.9%	> 100 µM	5.4 µM	–	–	–	–	–	–	–	–	–	–	–
CCOP(=O)(N/N=C/c1ccncc1)OCC	> 100 µM	inactive	inactive	> 100 µM	> 100 µM	–	–	–	–	–	–	–	–	–	–	–
CC(C)COP(=O)(N/N=C/c1ccccn1)OCC(C)C	98.3 µM	40.7%	inactive	> 100 µM	> 100 µM	–	–	–	–	–	–	–	–	–	–	–
CCC(C)OP(=O)(N/N=C/c1cccnc1Br)OC(C)CC (stereo not given)	< 0.001 µM	95.3%	80.1%	> 100 µM	5.2 µM	97.9%	0.0804 mm	Active	Dose-dependent effect	Active	Active	Active	inactive	Active	82.2%	–
CCOP(=O)(N/N=C/c1cccnc1)OCC	> 100 µM	inactive	inactive	> 100 µM	> 100 µM	–	–	–	–	–	–	–	–	–	–	–
CC(C)OP(=O)(N/N=C/c1ccncc1)OC(C)C	> 100 µM	inactive	inactive	> 100 µM	> 100 µM	–	–	–	–	–	–	–	–	–	–	–
CCOP(=O)(N/N=C/c1ccccn1)OCC (mixture of isomers)	> 100 µM	inactive	62.1%	> 100 µM	7.5 µM	–	–	–	–	–	–	–	–	–	–	–
CC(C)OP(=O)(N/N=C/c1ccccn1)OC(C)C	> 100 µM	inactive	56.3%	> 100 µM	0.7 µM	–	–	–	–	–	–	–	–	–	–	–
CCC(C)OP(=O)(N/N=C/c1cncc(Br)c1)OC(C)CC (stereo not given)	26.3 µM	93.8%	92.2%	> 100 µM	3.6 µM	99.9%	0.0527 mm	Active	Dose-dependent effect	Active	Active	inactive	inactive	Active	99.3%	–
CCCCOP(=O)(N/N=C/c1ccccn1)OCCCC (mixture of isomers)	6.2 µM	69.5%	76.3%	> 100 µM	0.06 µM	–	–	–	–	–	–	–	–	–	–	–
N=C(N)c1ccc(OCCCCCOc2ccc(C(=N)N)cc2)cc1 [PENTAMIDINE]	1.8 µM	93.8%	95.7%	> 100 µM	0.06 µM	–	–	–	–	–	–	–	–	–	–	28.8%
CC(C)OP(=O)(N/N=C/c1cccnc1)OC(C)C	> 100 µM	inactive	75.9%	> 100 µM	0.4 µM	–	–	–	–	–	–	–	–	–	–	–
CCCCCCCCCCCCCCCCOP(=O)([O-])OCC[N+](C)(C)C [MILTEFOSINE]	3.4 µM	96.3%	84.5%	> 100 µM	0.7 µM	100%	–	–	–	Active	–	Active	–	–	–	–
CCCCOP(=O)(N/N=C/c1ccncc1)OCCCC	99.3 µM	45.5%	77.2%	> 100 µM	5.1 µM	–	–	–	–	–	–	–	–	–	–	–
CCC(C)OP(=O)(N/N=C/c1c(Cl)cncc1Cl)OC(C)CC (stereo not given)	26 µM	92.4%	74.1%	> 100 µM	0.03 µM	–	–	–	–	–	–	–	–	–	–	20.5%
CC(C)COP(=O)(N/N=C/c1ccncc1)OCC(C)C	> 100 µM	inactive	84.2%	> 100 µM	0.06 µM	–	–	–	–	–	–	–	–	–	–	–
CC(C)COP(=O)(N/N=C/c1cccnc1)OCC(C)C	83.3 µM	52.8%	81.6%	> 100 µM	40.7 µM	–	–	–	–	–	–	–	–	–	–	–
